Results of several laboratories.
Protocols differ between the studies behind these lines.
Target: Dual specificity protein kinase TTK (TTK, Homo sapiens, UniProt P33981)
Residues used in one study (P33981 1-857): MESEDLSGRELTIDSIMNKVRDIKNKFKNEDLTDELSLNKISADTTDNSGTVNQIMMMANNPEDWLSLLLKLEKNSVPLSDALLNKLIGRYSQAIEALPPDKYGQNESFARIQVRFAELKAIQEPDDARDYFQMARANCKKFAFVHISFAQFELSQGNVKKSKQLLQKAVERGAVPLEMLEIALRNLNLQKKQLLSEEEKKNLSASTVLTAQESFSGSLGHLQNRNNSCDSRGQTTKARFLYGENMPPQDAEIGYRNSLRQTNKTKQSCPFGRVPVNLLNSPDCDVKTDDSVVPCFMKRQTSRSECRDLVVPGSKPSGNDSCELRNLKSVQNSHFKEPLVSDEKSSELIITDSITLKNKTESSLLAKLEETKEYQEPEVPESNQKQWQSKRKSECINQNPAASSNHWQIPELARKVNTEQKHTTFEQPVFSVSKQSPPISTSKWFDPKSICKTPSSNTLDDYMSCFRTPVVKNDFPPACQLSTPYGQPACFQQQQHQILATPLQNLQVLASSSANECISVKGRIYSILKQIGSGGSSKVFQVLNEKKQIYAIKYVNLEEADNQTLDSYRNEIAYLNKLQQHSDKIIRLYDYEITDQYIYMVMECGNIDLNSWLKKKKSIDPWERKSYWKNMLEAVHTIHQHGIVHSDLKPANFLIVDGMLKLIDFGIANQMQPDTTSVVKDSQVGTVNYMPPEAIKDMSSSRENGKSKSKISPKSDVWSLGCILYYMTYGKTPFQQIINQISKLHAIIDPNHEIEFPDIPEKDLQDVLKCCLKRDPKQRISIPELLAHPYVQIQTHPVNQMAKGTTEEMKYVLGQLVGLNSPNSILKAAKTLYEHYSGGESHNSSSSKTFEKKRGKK

Structure (SMILES) | effect on | action | method | concentration | measurement | value
Nc1ncc(-c2nc(N3CCOCC3)nc(N3CCOCC3)n2)c(C(F)F)n1 | binding | – | competition with immobilised ligand | 10 µM | remaining binding | 84%
COc1ncccc1-c1cnn2ccc(N3CCN(C(=O)OC(C)C)CC3)nc12 | binding | – | competition with immobilised ligand | 1 µM | remaining binding | 100%
Cn1cncc1[C@@](O)(COc1ccc(C#N)cc1-c1ccc(OC(F)(F)F)cc1)c1ccc(C#N)cc1 | cell-free assay | – | competition with immobilised ligand | 1 µM | remaining binding | 100%
CC(C)(C)c1cc(C=C(C#N)C#N)cc(Br)c1O | enzyme activity | inhibitor | – | 0.5 µM | remaining activity | 101%
N#CC1(c2ccccn2)CCN(Cc2cc(C(=O)O)c(=O)n3ccccc23)CC1 | cell-free assay | – | competition with immobilised ligand | 1 µM | remaining binding | 88%
Cn1cc(-c2cccc(N3CCc4c(sc5c4CC(C)(C)C5)C3=O)c2CO)cc(Nc2ccncn2)c1=O | enzyme activity | inhibitor | – | 1 µM | inhibition | -3%
O=c1[nH]c2ccccc2n1C1CCN(Cc2ccc(-c3[nH]c4cc5ncnc5cc4nc3-c3ccccc3)cc2)CC1 | cell-free assay | – | – | 0.5 µM | remaining signal | 104%
Cn1cc(-c2cc(F)cc(N3CCn4c(cc5c4CCCC5)C3=O)c2CO)cc(Nc2ccc(N3CCN(C4COC4)CC3)cn2)c1=O | enzyme activity | inhibitor | – | 0.1 µM | inhibition | -17%
Cc1nn(C)cc1-c1nc2c(N3CCN(Cc4ccc(Cl)cc4)CC3)c(Cl)cnc2[nH]1 | binding | – | competition with immobilised ligand | 1 µM | remaining binding | 100%
